Laboratory results: ChEMBL document CHEMBL3124837, “Bicyclic 1-hydroxy-2-oxo-1,2-dihydropyridine-3-carboxamide-containing HIV-1 integrase inhibitors having high antiviral potency against cells harboring raltegravir-resistant integrase mutants” (J Med Chem, 2014)

What was measured:
[1] = target: T1, Human immunodeficiency virus type 1 integrase (Human immunodeficiency virus 1, UniProt Q7ZJM1); test: Inhibition of HIV-1 integrase-mediated strand transfer activity using [32P]-labeled oligonucleotide as substrate after 2 hrs by densitometric analysis
Outline: (§1)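 400 nM integrase with 20 nM [γ-32P]-labeled DNA in 50 mM MOPS pH 7.2, 7.5 mM MgCl2, 14 mM 2-mercaptoethanol; compounds in DMSO. The substrate for 3′-processing was 21T/21B duplex, and for strand transfer the precleaved 19T/21B duplex. Reactions ran 2 h at 37 °C and were quenched with formamide/SDS loading buffer.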

[2] = target: T1, Human immunodeficiency virus type 1 integrase; test: Inhibition of HIV-1 integrase-mediated 3'-processing activity using [32P]-labeled oligonucleotide as substrate after 2 hrs by densitometric analysis; outline: as §1
[3] = Selectivity index, ratio of CC50 for HOS cells to EC50 for wild-type Human immunodeficiency virus 1
[4] = tested on: Human immunodeficiency virus 1; test: Antiviral activity against Human immunodeficiency virus 1 harboring integrase N155H mutant infected in HOS cells preincubated for 3 hrs followed by viral infection measured after 48 hrs by luciferase reporter gene assay; assay type: functional, organism-based; details: Human immunodeficiency virus 1, HOS
Outline: (§2)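 VSV-g-pseudotyped single-round HIV-1 luciferase vector (pNLNgoMIVR-ΔLUC; IN mutants made by site-directed mutagenesis), produced by 293T transfection. HOS cells seeded the day before, given compound over 10 μM to 0.0005 μM (11 serial dilutions), 3 h at 37 °C, then virus added; 48 h at 37 °C. Luciferase read-out normalized to no-compound infectivity; EC50 from regression fit.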

[5] = tested on: Human immunodeficiency virus 1; test: Antiviral activity against Human immunodeficiency virus 1 harboring integrase Y143R mutant infected in HOS cells preincubated for 3 hrs followed by viral infection measured after 48 hrs by luciferase reporter gene assay; assay type: functional, organism-based; details: Human immunodeficiency virus 1, HOS; outline: as §2
[6] = tested on: HOS; test: Cytotoxicity against HOS cells assessed as reduction in ATP level after 48 hrs by luciferase reporter gene assay; assay type: cell-based; details: human
Outline: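 HOS cells in DMEM with 5% FBS and 5% newborn calf serum, seeded 4000 per well the day before, exposed to compound for 48 h at 37 °C. Cells lysed and ATP measured with a luciferase (ATPlite) read-out. Signal normalized to untreated cells; CC50 from regression fit.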

[7] = tested on: Human immunodeficiency virus 1; test: Antiviral activity against wild-type Human immunodeficiency virus 1 infected in HOS cells preincubated for 3 hrs followed by viral infection measured after 48 hrs by luciferase reporter gene assay; assay type: functional, organism-based; details: Human immunodeficiency virus 1, HOS; outline: as §2
[8] = tested on: Human immunodeficiency virus 1; test: Antiviral activity against Human immunodeficiency virus 1 harboring integrase G140S/Q148H double mutant infected in HOS cells preincubated for 3 hrs followed by viral infection measured after 48 hrs by luciferase reporter gene assay; assay type: functional, organism-based; details: Human immunodeficiency virus 1, HOS; outline: as §2
[9] = tested on: Human immunodeficiency virus 1; test: Ratio of raltegravir EC50 to compound EC50 for Human immunodeficiency virus 1 harboring integrase E138K/Q148K double mutant; assay type: functional
Outline: (§3)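 VSV-g-pseudotyped single-round HIV-1 luciferase vectors, produced in 293T cells, carrying WT or site-directed mutant IN (G118R, Y143R, N155H, G140S+Q148H, E138K+Q148K). HOS cells were pretreated 3 h at 37 °C with compound (10 μM to 0.0005 μM, 11 serial dilutions), infected, and incubated 48 h. Luciferase signal was normalized to no-compound infectivity, and EC50 was taken from regression fit. Ratios were formed from these EC50s.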

[10] = tested on: Human immunodeficiency virus 1; test: Ratio of raltegravir EC50 to compound EC50 for Human immunodeficiency virus 1 harboring integrase G140S/Q148H double mutant; assay type: functional; outline: as §3
[11] = tested on: Human immunodeficiency virus 1; test: Ratio of raltegravir EC50 to compound EC50 for Human immunodeficiency virus 1 harboring integrase Y143R mutant; assay type: functional; outline: as §3
[12] = tested on: Human immunodeficiency virus 1; test: Ratio of raltegravir EC50 to compound EC50 for Human immunodeficiency virus 1 harboring integrase N155H mutant; assay type: functional; outline: as §3
[13] = tested on: Human immunodeficiency virus 1; test: Ratio of EC50 for Human immunodeficiency virus 1 harboring integrase G118R mutant to EC50 for wild-type Human immunodeficiency virus 1; assay type: functional; outline: as §3
[14] = tested on: Human immunodeficiency virus 1; test: Ratio of EC50 for Human immunodeficiency virus 1 harboring integrase N155H mutant to EC50 for wild-type Human immunodeficiency virus 1; assay type: functional

T1 sequence (Q7ZJM1 whole entry): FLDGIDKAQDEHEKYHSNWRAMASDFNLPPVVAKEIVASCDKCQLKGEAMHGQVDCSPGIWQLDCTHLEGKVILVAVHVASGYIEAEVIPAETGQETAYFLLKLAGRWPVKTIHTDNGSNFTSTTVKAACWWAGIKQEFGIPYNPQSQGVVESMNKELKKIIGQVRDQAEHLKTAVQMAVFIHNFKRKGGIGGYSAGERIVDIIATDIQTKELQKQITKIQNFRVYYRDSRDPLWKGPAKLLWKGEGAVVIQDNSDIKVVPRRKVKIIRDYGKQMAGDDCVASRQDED

SMILES | IC50 [1] [nM] | IC50 [2] [nM] | selectivity ratio [3] | EC50 [4] [nM] | EC50 [5] [nM] | CC50 [6] [nM] | EC50 [7] [nM] | also measured
COc1cccc2cc(C(=O)NCc3ccc(F)cc3F)c(=O)n(O)c12 | > 333000 | > 333000 |  |  |  |  |  | 
O=C(NCc1ccc(F)cc1F)c1c(O)c2cccnc2[nH]c1=O | 7100 | > 333000 |  |  |  |  |  | 
O=C(NCc1ccc(F)c(F)c1)c1cc2cccnc2n(O)c1=O | 17 | 13600 | > 4030 | 2200 | 40 | > 250000 | 62 | 
O=C(NCc1ccc(F)cc1F)c1cc2ccccc2n(O)c1=O | 19700 | > 333000 |  |  |  |  |  | 
O=C(NCc1ccc(F)cc1F)c1cc2cccc(O)c2n(O)c1=O | 18000 | 43000 |  |  |  |  |  | 
O=C(NCc1ccc(F)c(F)c1)c1c(O)c2cccnc2[nH]c1=O | 8100 | 93000 |  |  |  |  |  | 
O=C(NCc1ccc(F)c(Cl)c1)c1c(O)c2cccnc2n(O)c1=O | 27 | 4700 | 2910 | 148 | 54 | 102000 | 35 | EC50 [8]: 489 nM
O=C(NCc1ccc(F)c(Cl)c1)c1c(O)c2cccnc2[nH]c1=O | 7800 | 125000 |  |  |  |  |  | 
O=C(NCc1ccc(F)c(F)c1)c1c(O)c2cccnc2n(O)c1=O | 40 | 3600 | 9600 | 189 | 45 | 192000 | 20 | EC50 [8]: 507 nM
O=C(NCc1ccc(F)c(Cl)c1)c1cc2cccnc2n(O)c1=O | 14 | 9400 | > 6580 | 90 | 34 | > 250000 | 38 | 
O=C(NCc1ccc(F)cc1F)c1c(O)c2cccnc2n(O)c1=O | 55 | 1200 | 22100 | 31 | 11 | 137000 | 6.2 | Ratio EC50 [9]: 10; Ratio EC50 [10]: 10; Ratio EC50 [11]: 10; Ratio EC50 [12]: 10; Ratio EC50 [13]: 6; Ratio EC50 [14]: 5; EC50 [8]: 308 nM
Cc1nnc(C(=O)NC(C)(C)c2nc(C(=O)NCc3ccc(F)cc3)c(O)c(=O)n2C)o1 |  |  |  |  |  | > 100000 |  | 
O=C(NCc1ccc(F)c(F)c1)c1cc2cccc(O)c2n(O)c1=O | 780 | 24000 |  |  |  |  |  | 
O=C(NCc1ccc(F)c(Cl)c1)c1cc2cccc(O)c2n(O)c1=O | 530 | 17000 |  |  |  |  |  | 
O=C(NCc1ccc(F)cc1F)c1cc2cccnc2n(O)c1=O | 41 | 6100 | > 49000 | 134 |  | > 250000 | 5.1 | Ratio EC50 [14]: 26; EC50 [8]: 438 nM
